Assay results from different studies.
Lines come from different studies, so protocols differ.
Concentration: 1 µM
CDK5: Cyclin-dependent kinase 5 (CDK5, Homo sapiens, UniProt Q00535)
CDK5 with p35: Cyclin-dependent kinase 5, with p35 (CDK5, Homo sapiens, UniProt Q00535)

With `C=CC(=O)N1CCC([C@@H]2CCNc3c(C(N)=O)c(-c4ccc(Oc5ccccc5)cc4)nn32)CC1` the inhibition was 7% (CDK5; enzyme activity, inhibitor).
`CNS(=O)(=O)c1ccc(Nc2ncc(C(F)(F)F)c(N3CCC[C@](C)(O)C3)n2)c(C)c1` gave a remaining binding of 13% (CDK5; binding, competition with immobilised ligand).
For `COc1ccc2oc(-c3ccc4nc(N)oc4c3)c/c(=N\c3ccccc3NC(=O)CCN)c2c1`, the remaining binding was 107% (CDK5 with p35; binding).
`C[C@H]1CC[C@H](n2c3cnccc3c3cnc(Nc4ccc5c(n4)CCN(C(=O)CO)C5)nc32)CC1` has a remaining binding of 26% (CDK5; binding, competition with immobilised ligand).
`Cc1cc(S(=O)(=O)N[C@H]2CC[C@H](CN3CCN(c4ccc(C5CCC(=O)NC5=O)cc4F)CC3)CC2)ccc1Nc1ncc(C(F)(F)F)c(N2CCC[C@](C)(O)C2)n1` (some centres unmarked) gave a remaining binding of 29% (CDK5; binding, competition with immobilised ligand).
With `CN1CCN(C(=O)c2ccc(NC(=O)Nc3ccc(N(C)c4ccnc(Nc5ccc(CS(C)(=O)=O)cc5)n4)cc3)cc2)CC1` the remaining binding was 91% (CDK5; binding, competition with immobilised ligand).
With `CC(C)S(=O)(=O)c1ccc2nccc(Nc3ccc4sc(C5CCCC5)nc4c3)c2c1` the activity vs control was 101% (CDK5 with p35; enzyme activity, inhibitor).
`C=CC(=O)N1CCC[C@@H](n2nc(-c3ccc(Oc4ccccc4)cc3)c3c(N)ncnc32)C1` gave an inhibition of 10% (CDK5; enzyme activity, inhibitor).
